# Screening data deposited in PubChem by several laboratories.
# Most compounds without a hit are left out; they make up all but 4.2% or so of the library.
# XBP1 UPR activ = activators of adaptive arm of unfolded protein response (XBP1). activation, % at 20 µM. AID 463104. 330,000 compounds, 0.33% hits. CHO-XBP1 luciferase reporter, IRE1-XBP1 UPR activation, luminescence; percent of tunicamycin response, DMSO as zero;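 active = versus positive control, 20 µM dose yields 30% or more activation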;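 note: 100% = tunicamycin at 10 µg/mL and 0% = DMSO only wells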
#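 incubation = overnight seeding at 37 °C, 6 h compound treatment at 37 °C | assay system = CHO-XBP1 cells stably carrying IRE1-XBP1-driven luciferase reporter | input = 1000 cells per well | detection = luciferase luminescence | dosing = single point, 20 µM final compound, 1% DMSO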
# ANO1 activ = activators or potentiators of mouse TMEM16A chloride channel. Q8BHY3. HEK293 TMEM16A/YFP-H148Q/I152L, iodide quench fluorescence; hits give low values. B-score at 10 µM. 340,000 compounds, 0.3% hits. AID 623877;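 active = fluorescence-ratio B-score plate-corrected deviation score at least 3 library SD below zero, with starting fluorescence score within 5 deviations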;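 note: channel opened by trigger with iodide after compound preincubation; score built on the fluorescence ratio of max minus min over baseline; more negative score means more quench and so TMEM16A activation or potentiation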
# UPR CHOP act = apoptotic UPR (CHOP) activation. CHO-CHOP luciferase reporter, luminescence; percent of tunicamycin response over DMSO baseline. activation, % at 10 µM. 330,000 compounds, 0.34% hits. AID 449763;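 active = at 10 µM dose, activation of 40% or more, normalized to positive control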;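 note: 100% = tunicamycin at 10 µg/mL and 0% = DMSO alone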
#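 System: CHO CHOP reporter cells. Amount: 500 cells per well. Buffer or medium: F12 medium, 10% FBS. Compound dosing: one dose, 10 µM in 0.5% DMSO. Incubation: 6 h compound exposure at 37 °C after overnight seeding. Technique: Steady-Glo luciferase luminescence. Benchmarks: tunicamycin and DMSO controls.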
# ANO1 block = blocks the mouse calcium-activated chloride channel TMEM16A; HEK293 TMEM16A/YFP iodide influx fluorescence, ionomycin; normalized B-score (activity score, 25-100; higher = stronger inhibition) at 10 µM; AID 588511; Q8BHY3; 310,000 compounds, 1.2% hits;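 active = ratio plate-corrected score three or more library SD toward inhibition, starting fluorescence score within five deviations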;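 note: score derived from kinetic fluorescence span divided by baseline fluorescence per well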
# CHOP inhibitor = blocks CHOP induction under ER stress; 220,000 compounds, 3.8% hits; inhibition, % at 10 µM; AID 2732; CHO-K1 CHOP-promoter luciferase, tunicamycin-induced, 15-18 h;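 active = compounds that reduced the stress-induced luciferase reporter signal by more than about 70% of percent inhibition, limit read from the data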;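 note: 0% = tunicamycin plus vehicle and 100% = wells without tunicamycin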
# Hep lipid drop = hepatic lipid droplet formation modulation; AML12 mouse hepatocytes, oleate lipid droplets, BODIPY imaging; inhibition, % at 6.5 µM; 240,000 compounds, 0.4% hits; AID 1656;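 active = lipid droplet intensity inhibited by at least 50%, with more than 500 cells counted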
#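 Assay system: AML12 hepatocytes (mouse); Probe or stimulus: oleic acid at 100 µM to induce lipid droplet formation; Dosing: compound at 6.5 µM only; Schedule: compound with oleate, overnight; Detection: fluorescence imaging, 20x objective, two fields per well; Measure: % inhibition of lipid droplet signal.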
# Numbers without * were called inactive; i = inactive; nt = not tested or not shown.
SMILES,XBP1 UPR activ,ANO1 activ,UPR CHOP act,ANO1 block,CHOP inhibitor,Hep lipid drop
CCCCCCCC/C=C\CCCCCCCC(=O)NCCc1ccc(O)c(O)c1,17,i,148*,i,-11,nt
O=S(=O)(NCC1(N2CCOCC2)CCCCC1)c1ccc(Cl)cc1C(F)(F)F,-1,-18*,3,i,nt,-22
C=CCNc1sc(C(=O)c2ccccc2)c(N)c1-c1nc2ccccc2s1,0,i,1,i,82*,nt
Cc1ccc2c(c1)c1c(n2CC(O)Cn2nc(C)c(Br)c2C)C(=O)CCC1 (centres undefined),-9,i,-1,i,72*,-3
CC(C)(C)OC(=O)N1CCC(c2cc(=O)n3[nH]c(-c4ccc(Cl)cc4)cc3n2)CC1,-1,i,-1,i,70*,nt
COc1ccc(C(=O)NCCNC(=O)c2ccc(C)nc2)cc1,0,i,1,i,nt,27
CCC1=C(OC(=O)N(CC)CC)N2C(=O)OC(=NCCOC)[C@]2(Cc2ccccc2)[C@H]2C1=CC[C@H]1C(=O)N(CC(=O)OC)C(=O)[C@H]12,0,i,0,25*,3,-3
Cc1ccc(S(=O)(=O)NC(CC(C)C)C(=O)NCCCn2nc(C)cc2C)cc1 (centres undefined),-1,i,-1,nt,nt,nt
O=C(/C=C/c1ccco1)NC(=S)Nc1ccc(N2CCOCC2)c(Cl)c1,6,i,-2,i,75*,nt
Cc1ccc(S(=O)(=O)n2nc(OC(=O)c3c(-c4ccccc4Cl)noc3C)cc2N)cc1,-3,i,2,i,21,nt
Cc1ccc2nc(NC(=O)c3ccccn3)sc2c1,-11,i,9,i,97*,-19
CCc1ccc(-c2cn3nc(C)c(C)nc3n2)cc1,-9,i,-10,i,92*,-3
Cn1cnnc1SCc1ccc(C(=O)N/N=C(/CCC(=O)O)c2ccc(C(C)(C)C)cc2)cc1,nt,i,nt,nt,nt,nt
Cc1nn(C(=O)c2cccs2)c(N)c1-c1ccccc1,6,i,7,i,95*,21
Cc1nn(Cc2ccccc2Cl)c(Cl)c1/C=C/C(=O)OCC(=O)NC(N)=O,-1,i,0,i,25,14
CCOC(=O)c1nc(S(C)(=O)=O)ncc1N1CCOCC1,-2,i,0,i,-5,nt
CC(=O)N1c2ccccc2C(C)(c2ccccc2)CC1(C)C (centres undefined),-1,i,0,i,36,-9
Cc1cc(=O)n2nc(N3CCCC(C(=O)N4CCOCC4)C3)sc2n1 (centres undefined),1,-5.5*,0,i,-19,-5
O=S(=O)(Nc1ccc(-n2cccc2)cc1)c1ccc(Cl)c(Cl)c1,-1,i,1,i,-11,-12
COc1ccc(/C=C/c2nc3ccccc3n2C)cc1,-6,i,-10,i,81*,22
Cc1ccc(Nc2nc(N)nc(CSC(=S)N3CCOCC3)n2)c(C)c1,2,i,8,i,-7,21
CCc1nc2ccccc2c(C(=O)OCC(=O)Nc2ccc(S(=O)(=O)N3CCOCC3)cc2)c1C,-2,i,-1,i,74*,nt
COc1ccc(NC(=O)c2cccs2)cc1,2,i,3,i,-12,-2
COc1ccc(/C=N/n2cc(-c3ccc(OC)cc3)nc2N)cc1,-2,i,6,i,70*,-1
CCCNC(=O)c1ccc2c(=O)c(O)c(-c3ccsc3)[nH]c2c1,2,i,1,i,4,7
Cc1c(OCC(=O)N[C@H](C(=O)O)c2ccccc2)ccc2c3c(c(=O)oc12)CCCC3,-2,i,10,i,nt,-2
Cc1ccc(S(=O)(=O)N2CCC[C@H]2C(=O)OCC(=O)c2ccc3c(c2)NC(=O)CO3)cc1,1,i,1,25*,5,6
O=C(CSc1ccccc1C(=O)NCc1ccccc1)NC1CCCCCCC1,-2,i,-1,i,22,0
